Assay results published in ChEMBL document CHEMBL1128279, “Potent inhibitors of human inosine monophosphate dehydrogenase type II. Fluorine-substituted analogues of thiazole-4-carboxamide adenine dinucleotide” (J Med Chem, 1995).

Tests used:
[1] = target: Inosine-5'-monophosphate dehydrogenase 2 (Homo sapiens) (UniProt P12268); assay: Inhibitory binding constant was determined against human Inosine-5'-monophosphate dehydrogenase 2 (IMPDH type II) from intercept of Michaelis-Menten plot
Method in brief: (§1)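 Human IMPDH type II, stored at -70 °C in 20 mM Tris-HCl pH 8, 20 mM KCl, 1 mM EDTA, 1 mM DTT, thawed and filtered before use. Assay at 37 °C, started by adding enzyme, with saturating IMP. NADH formation read at 340 nm for 2–10 min. NAD at 20, 40, 80 and 160 µM, with two or three inhibitor levels. Kii (intercept) and Kis (slope) obtained by direct least-squares fit to the noncompetitive equation.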

[2] = target: Inosine-5'-monophosphate dehydrogenase 2 (Homo sapiens) (UniProt P12268); assay: Inhibitory binding constant was determined against human Inosine-5'-monophosphate dehydrogenase 2 (IMPDH type II) from slope of Michaelis-Menten plot; method in brief: as §1

Sequence of Inosine-5'-monophosphate dehydrogenase 2 (Homo sapiens) (P12268 2-514 limits assumed): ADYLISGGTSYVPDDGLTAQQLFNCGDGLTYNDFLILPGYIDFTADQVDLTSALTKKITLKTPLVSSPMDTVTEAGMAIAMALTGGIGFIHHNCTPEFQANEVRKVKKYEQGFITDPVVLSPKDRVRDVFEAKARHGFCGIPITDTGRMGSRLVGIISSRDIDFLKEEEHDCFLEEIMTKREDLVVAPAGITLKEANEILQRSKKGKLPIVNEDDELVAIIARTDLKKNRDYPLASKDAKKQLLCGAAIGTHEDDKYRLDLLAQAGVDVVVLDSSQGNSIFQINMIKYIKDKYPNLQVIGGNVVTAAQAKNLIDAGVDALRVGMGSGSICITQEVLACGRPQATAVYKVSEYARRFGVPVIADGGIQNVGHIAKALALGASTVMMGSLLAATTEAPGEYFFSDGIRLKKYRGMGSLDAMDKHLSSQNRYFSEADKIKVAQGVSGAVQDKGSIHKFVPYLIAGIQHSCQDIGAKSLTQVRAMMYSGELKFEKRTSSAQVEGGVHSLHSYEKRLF

Structure (SMILES) | Kii [1] [µM] | Kis [2] [µM]
NC(=O)c1csc([C@@H]2O[C@H](COP(=O)(O)OP(=O)(O)OC[C@@H]3O[C@H](n4cnc5c(N)ncnc54)[C@H](F)[C@H]3O)[C@@H](O)[C@H]2O)n1 | 2.9 | 13
NC(=O)c1csc([C@H]2O[C@@H](COP(=O)(O)OP(=O)(O)OC[C@H]3O[C@@H](n4cnc5c(N)ncnc54)[C@H](O)[C@@H]3O)[C@H](O)[C@@H]2O)n1 | 0.19 | 0.3
NC(=O)c1csc([C@@H]2O[C@H](COP(=O)(O)CP(=O)(O)OC[C@@H]3O[C@H](n4cnc5c(N)ncnc54)[C@@H](O)[C@H]3O)[C@@H](O)[C@H]2O)n1 | 0.11 | 
NC(=O)c1csc([C@@H]2O[C@H](COP(=O)(O)OP(=O)(O)OC[C@@H]3O[C@H](n4cnc5c(N)ncnc54)[C@@H](F)[C@H]3O)[C@@H](O)[C@H]2O)n1 | 0.5 | 6
NC(=O)c1csc([C@@H]2O[C@H](COP(=O)(O)C(F)(F)P(=O)(O)OC[C@@H]3O[C@H](n4cnc5c(N)ncnc54)[C@@H](O)[C@H]3O)[C@@H](O)[C@H]2O)n1 | 0.17 | 0.3
NC(=O)c1csc([C@@H]2O[C@H](COP(=O)(O)OP(=O)(O)OC[C@@H]3O[C@H](n4cnc5c(N)ncnc54)[C@@H](O)[C@H]3F)[C@@H](O)[C@H]2O)n1 | 0.7 | 1.5
